The chains are these.
B1: tRNA (parent)
chain: GUUCCGUUGGCGUAAUGGUAACGCGUCUCCCUCCUAAGGAGAAGACUGCGGGUUCGAGUCCCGUACGGAACG

Fewer inactive variants are shown than the library holds. Bounds are passed on as bounds.

The variants in this data set derive from B1. The experiment in a line: yeast fitness relative to wild type (ratio to wild type); higher = fitter; tRNA-Arg(CCU), competitive growth, 37 C, YPD. The procedure, abridged: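 Variants of the tRNA-Arg(CCU) gene were chemically synthesised with a 3% per-site mutation rate across 69 sites and placed at the native genomic locus in Saccharomyces cerevisiae. Six parallel replicates of the pooled strains were competed in YPD at 37°C for 24 hours, and gene amplicons from the start and end populations were read by 100-nucleotide paired-end sequencing. Darwinian fitness relative to wild type was derived from changes in genotype frequencies. Genotypes required ≥ 100 starting reads, and estimates < 0.5 were set to 0.5.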
Turning to C5G A37G C46G A57G, the yeast fitness is ≤ 0.5.
As for C5G A37C G38A, the yeast fitness was determined as 0.562.
Next, C5G C27U G51A C60G A70G: ≤ 0.5; C5G C22U U26C: ≤ 0.5; C5G C29U C30A C66U: 0.645.
For C5G A20G A40G G44A C46G A65C the value was ≤ 0.5; for C5G C31U A36C G38A U54A, ≤ 0.5.
On to C5G A43G G56A C61G C62A, for which the yeast fitness was ≤ 0.5.
Take C5G C30G C66U: the yeast fitness is ≤ 0.5.
Regarding C5G C31U C49G C66U, the yeast fitness was ≤ 0.5.
Next, C5G A45C: 0.85.
Next, C5G A21C C33U: 0.535; C5G A21C C33G: ≤ 0.5.
As for C5G C11A C29G C33U G50A, the yeast fitness is ≤ 0.5.
With C5G C29U G39A, the yeast fitness came out at 0.671.
For C5G C22A C33G the value was 0.61.
Next, C5G C30A A36G U64C: ≤ 0.5; C5G A42U G67A: 0.532; C5G A21G C30U A40U: ≤ 0.5.
In the case of C5G C27G U28A C30U G48A G58A C66U, the yeast fitness is ≤ 0.5.
For C5G C22U A57G the value was ≤ 0.5.
For C5G C27U C34U G56C the value was 0.646; for C5G C24G C30G C31U U35A A36U G44A C61U, 0.67; for C5G C22G C66U, ≤ 0.5.
Next, C5G A20C C27A G39A C61G: ≤ 0.5; C5G A21C G39A: ≤ 0.5.
Regarding C5G C33U, the yeast fitness came out at 0.673.
For C5G C33A the value was 0.616; for C5G C27U U54C, 0.747.
Consider C5G A40C U53G C60A, for which the yeast fitness was ≤ 0.5.
Take C5G C11U G48C C49A A57C: the yeast fitness was ≤ 0.5.
C5G C24G C30G C31U U35A A36U: the yeast fitness worked out at 0.755.
For C5G A21G U32C C62U A65U G68A the value was ≤ 0.5.
In the case of C5G C11U C30U A36C G58A G67C, the yeast fitness is ≤ 0.5.
Next, C5G A21U C29A: 0.631; C5G C31A C55U A65C A70U: ≤ 0.5.
Consider C5G A45G A69U, for which the yeast fitness turned out to be 0.688.
For C5G A21G A45U G56A the value was 0.753; for C5G A69C A70G, 0.692; for C5G C22U C27U A36G A69C, ≤ 0.5.
As for C5G C22U G50U, the yeast fitness was 0.563.
For C5G A21G U26C C27G G48C G67A the value was 0.531; for C5G C29A G48A A65U, ≤ 0.5; for C5G A20C C31A, 0.55.
Next, C5G A15U C29G U59G: ≤ 0.5; C5G C11A U26C A40U U64C: ≤ 0.5; C5G C22U G56C: ≤ 0.5.
Next, C5G A20C G39C C62U G63C: ≤ 0.5; C5G A20G A36C: 0.52.
Regarding C5G A43U A65C, the yeast fitness is 0.557.
For C5G C11A A14G G25C C29G A70G the value was ≤ 0.5; for C5G C24G C30G C31U U35A A36U G44A, 0.832; for C5G C29A G48A, ≤ 0.5.
For C5G A37C A69C the value was 0.511; for C5G C24U C33U A57U A69U, ≤ 0.5; for C5G A20C C24U G68A, ≤ 0.5.
On to C5G C22G C55U, for which the yeast fitness is ≤ 0.5.
For C5G A21U C29U A37U A43G C66G the value was ≤ 0.5; for C5G A21G C27G C34G A43C C46G A70G, 0.561; for C5G A40C A70G, 0.543.
In the case of C5G C27U C29G, the yeast fitness was ≤ 0.5.
C5G A20C C31G A37U: the yeast fitness turned out to be 0.617.
For the variant C5G C27U C66U, the yeast fitness worked out at 0.654.
For C5G C30U G44C the value was ≤ 0.5; for C5G C31G C46A G63C A65U, ≤ 0.5.
As for C5G A36G A40C, the yeast fitness stood at 0.683.
With C5G A21G C62U, the yeast fitness is 0.677.
Next, C5G A21G C22U: 0.689.
For C5G A40C U59A the value was ≤ 0.5; for C5G C22G C55G G63C, 0.679.
For C5G C11U A42G C49U A69C A70G, the yeast fitness is ≤ 0.5.
Next, C5G A20U C46A A57U: ≤ 0.5; C5G A20U U28G: ≤ 0.5; C5G A43C G48C U64C: ≤ 0.5.
For C5G A20G C22G C29G G63C A69U, the yeast fitness was determined as 0.527.
Regarding C5G A20G A36C G63A, the yeast fitness is ≤ 0.5.
For C5G A36G A43U A69C the value was 0.655; for C5G A20U G25A G41A C55G U64G, 0.534; for C5G C11G C30U C31U A57G G63A, ≤ 0.5.
For C5G C24U, the yeast fitness was found to be 0.893.
With C5G C27U C46U U54C, the yeast fitness is ≤ 0.5.
Next, C5G A15U G44C G50A U54A: ≤ 0.5; C5G A15U C46U: 0.594; C5G A20G A40G G44A C46G A70C: ≤ 0.5.
Turning to C5G C24U C61A A70C, the yeast fitness is ≤ 0.5.
Take C5G A15U A40U G67C: the yeast fitness is ≤ 0.5.
Next, C5G A15U C30A C31A C49U C66G: ≤ 0.5; C5G C27U G67A: 0.524; C5G A40U C62U: ≤ 0.5.
Next, C5G C11A A15G G18A A42U: ≤ 0.5.
In the case of C5G A20C U28C C29A A36U A40U C49G, the yeast fitness is ≤ 0.5.
With C5G C11A A14G G25C C29G C60U, the yeast fitness was ≤ 0.5.
C5G C11U A14U A37U A45C: the yeast fitness was ≤ 0.5.
Turning to C5G A45C A70C, the yeast fitness was 0.725.
C5G A15G U16A A20G U28A C30A C33A A36U G63A A69C: the yeast fitness was ≤ 0.5.
For C5G C30U A42G the value was 0.57; for C5G A45C C46U, 0.643.
Regarding C5G C11G C24U C62A, the yeast fitness was determined as 0.584.
As for C5G C11A A14G G25C U28C C29G, the yeast fitness was ≤ 0.5.
As for C5G C33G G67A, the yeast fitness was ≤ 0.5.
For the variant C5G A15G C66U, the yeast fitness was ≤ 0.5.
Next, C5G A20G C22G C29G G63A: ≤ 0.5.
For C5G A20G C22G C29G G63C the value was ≤ 0.5; for C5G A42G U54A, 0.639.
For the variant C5G C29A G56A, the yeast fitness turned out to be 0.615.
Next, C5G A21G U28C U32C A65U G68A: ≤ 0.5.
For C5G C27U C31A U35C C55G C66U A70C the value was ≤ 0.5.
For C5G A37G C46G C61A the value was ≤ 0.5; for C5G C11G G12A A37C G50A, 0.533.
On to C5G C27A C31A A42C, for which the yeast fitness was ≤ 0.5.
Next, C5G C33G C60G C66G: 0.584.
In the case of C5G C22A U26C C33G U35A, the yeast fitness was ≤ 0.5.
In the case of C5G A37U A43C A65U, the yeast fitness was ≤ 0.5.
For C5G C31U A36C G38A G56A A70U the value was ≤ 0.5; for C5G C11U G25A, 0.787.
Regarding C5G C30G G52A, the yeast fitness is 0.523.
For C5G C30G G52C the value was 0.519.
Next, C5G A20G C34A A40U: ≤ 0.5; C5G C11G C34U C55U G67C: ≤ 0.5.
For C5G C30U U32A C61G the value was ≤ 0.5.
Regarding C5G A15G A36G A45C G50U, the yeast fitness was ≤ 0.5.
Consider C5G C11G A70U, for which the yeast fitness is ≤ 0.5.
For C5G C11G A15U A70U the value was ≤ 0.5.
Consider C5G C22U U28G U54C A65G, for which the yeast fitness was ≤ 0.5.
For C5G A21C A45G the value was 0.512; for C5G C11U A37C C49U C60A, 0.557.
Turning to C5G C27G C33U G56A, the yeast fitness came to 0.527.
In the case of C5G A45C C66G, the yeast fitness is ≤ 0.5.
For C5G C27U C61G the value was ≤ 0.5.
With C5G A40C G52A C62U, the yeast fitness was ≤ 0.5.
In the case of C5G A37U C49G, the yeast fitness is ≤ 0.5.
As for C5G C24U A36C C49A, the yeast fitness amounted to 0.577.
As to C5G A36G A45G G51C C61A, the yeast fitness was ≤ 0.5.
For C5G C22A A43G the value was 0.557; for C5G A65G, 1; for C5G A21C C24U C33U, ≤ 0.5.
For the variant C5G C11A A21G, the yeast fitness is 0.581.
Next, C5G C11U G25C G52U A70C: ≤ 0.5.
Regarding C5G C29G, the yeast fitness was 0.779.
In the case of C5G C29A, the yeast fitness worked out at 0.604.
Regarding C5G C29U, the yeast fitness was found to be 0.793.
As to C5G A37C G51A U53C C62A, the yeast fitness was ≤ 0.5.
For C5G C24G C60G the value was 0.518.
As to C5G A20U G25A G41A C55G, the yeast fitness is ≤ 0.5.
For C5G C11U C60G the value was ≤ 0.5; for C5G C29G G52A G67A, ≤ 0.5; for C5G A20U C30U C62U, ≤ 0.5.
For C5G C22U the value was 0.72.
On to C5G C22G, for which the yeast fitness turned out to be 0.652.
Next, C5G C22A: 0.766; C5G C27U C62U: 0.626; C5G C27G C29U C31U A45G C49A C66U: ≤ 0.5.
For C5G A37C the value was 0.731; for C5G A37U, 0.726.
Next, C5G C11U A37C C49U: 0.609; C5G C11G U35G A42G G56C: ≤ 0.5.
In the case of C5G A15G C24G U32A C34G C66U, the yeast fitness is ≤ 0.5.
For C5G A21C A45U C46U the value was ≤ 0.5.
Next, C5G C11G A21C U28G C66U: 0.605.
For the variant C5G C27G A45C, the yeast fitness is ≤ 0.5.
Next, C5G C11U A42G C49U A70U: 0.588; C5G C27G A57C: ≤ 0.5.
Next, C5G A37C G38A C60G: ≤ 0.5; C5G C22G C55G A70U: ≤ 0.5.
Next, C5G C11A: 0.609; C5G A15G U16A A20G U28A C30A C33A A36U A65U A69C: ≤ 0.5.
With C5G A15G C27G C30A, the yeast fitness is ≤ 0.5.

The record behind these values is the RNAGym collection of RNA variant scans (doi:10.1126/science.aae0568).
